According to ChEMBL document CHEMBL4261504, “Identification of steroid-like natural products as antiplasmodial agents by 2D and 3D similarity-based virtual screening” (Medchemcomm, 2017):

Legend:
[1] = tested on: Plasmodium falciparum; test: Antimalarial activity against Plasmodium falciparum NF54 infected in human erythrocytes assessed as reduction in [3H]hypoxanthine incorporation preincubated for 48 hrs followed by [3H]hypoxanthine addition measured after 24 hrs by liquid scintillation counting; assay type: functional, organism-based
Procedure, shortened: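 Chloroquine-sensitive P. falciparum NF54 was tested in a modified [3H]hypoxanthine incorporation assay. Test compounds were run up to 20 μM, and fusidic acid was tested above that. Chloroquine, artesunate and fusidic acid served as positive controls. Compound purity was ≥95%. IC50 is the mean of at least 2 independent experiments.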

[2] = tested on: CHO; test: Cytotoxicity against CHO cells by MTT assay; assay type: cell-based; conditions: Cricetulus griseus
Procedure, shortened: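 Mammalian Chinese hamster ovary (CHO) cell line, with emetine as the positive control. Test samples were of ≥95% purity. Cytotoxicity is reported as IC50.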

[3] = Selectivity index, ratio of IC50 for CHO cells to IC50 for Plasmodium falciparum NF54 infected in human erythrocytes; assay type: toxicity, cell-based; conditions: Chinese hamster, read-out: Ratio IC50
Procedure, shortened: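 SI was calculated as the IC50 against Chinese hamster ovary (CHO) cells divided by the IC50 against P. falciparum NF54. The NF54 value came from the [3H]hypoxanthine incorporation assay. Emetine was the positive control for CHO cytotoxicity.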

Compound | IC50 [1] [µM] | IC50 [2] [µM] | selectivity ratio [3]
CC(=O)O[C@@H]1CC[C@]2(C)[C@H]3CC[C@@]4(C)[C@@H]([C@@H](C)CCCC(C)C)CC[C@H]4[C@@H]3CC[C@@]2(O)[C@@H]1O | > 20 | – | –
CC(=O)OC(C)(C)/C=C/C(=O)[C@](C)(O)[C@H]1[C@H](O)C[C@@]2(C)[C@@H]3CC=C4[C@@H](C[C@H](O)C(=O)C4(C)C)[C@]3(C)C(=O)C[C@]12C | 1.39 | 1.99 | 1.43
COc1ccc2c(c1)CC[C@@H]1[C@H]3[C@H](OCc4ccccc4)CC4(OCCO4)[C@H]3CC[C@@H]21 | 7 | – | –
CC(=O)OC(C)(C)/C=C/C(=O)[C@](C)(O)[C@H]1[C@@H](O)C[C@@]2(C)[C@@H]3CC=C4[C@@H](CC[C@H](O)C4(C)C)[C@]3(CO)C(=O)C[C@]12C | 1.76 | 8.51 | 4.83
COc1ccc2c(c1)CC[C@@H]1[C@@H]2CC[C@]2(C)C3(CC[C@@]12C=O)SCCS3 | > 20 | – | –
CC(=O)O[C@H]1CC[C@]2(C)[C@H]3CC[C@@]4(C)[C@H](CC[C@@H]4[C@H](C)CCCC(C)C)[C@@H]3C[C@@H](O)[C@]2(O)C1 | > 20 | – | –
CC(=O)[C@@]12O[C@@H]1C[C@H]1[C@H]3CC=C4[C@@H](CC[C@@H](O)C4(C)C)[C@]3(C)C(=O)C[C@@]12C | > 20 | – | –
CC[C@H]1CC[C@@]2(C)[C@H]3C[C@H]4O[C@@]45[C@@H](CC[C@@H](O)C5(C)C)[C@@H]3C(=O)C[C@@]12C | > 20 | – | –
C[C@@H]1CC[C@@]2(OC1)O[C@H]1C[C@H]3[C@@H]4CC[C@H]5C[C@@H](O)CC[C@]5(C)C4=CC(=O)[C@]3(C)[C@H]1[C@@H]2C | > 20 | – | –
C[C@@H]1CC[C@@]2(OC1)O[C@H]1C[C@H]3[C@@H]4CC=C5C[C@@H](O)CC[C@]5(C)[C@H]4CC[C@]3(C)[C@H]1[C@@H]2C [DISOGENIN] | > 20 | – | –
CC(=O)O[C@@H]1C[C@@]2(C)[C@@H]3CC=C4[C@@H](CC(=O)C4(C)C)[C@]3(C)C(=O)C[C@]2(C)[C@H]1C(C)=O | > 20 | – | –
CC(=O)O[C@@H]1C[C@H]2[C@@](C)(C(=O)C[C@]3(C)[C@@H](C(C)=O)CC[C@@]23C)[C@@H]2CCC(=O)C(C)(C)[C@@]12O | > 20 | – | –
CC(=O)O[C@H]1CC[C@@H]2[C@@H]3C[C@H](OC(C)=O)[C@@]45O[C@@H]4CCC[C@]5(C)[C@H]3CC[C@]12C | > 20 | – | –
CC(=O)OC(C)(C)/C=C/C(=O)[C@](C)(O)[C@H]1[C@H](O)C[C@@]2(C)[C@@H]3CC=C4[C@@H](C[C@H](O)C(=O)C4(C)C)[C@]3(CO)C(=O)C[C@]12C [CUCURBITACIN A] | 2.92 | 55.2 | 18.9
CC(=O)O[C@H]1C[C@@H](O)[C@]2(O)CC[C@@H]3[C@H]4CC[C@H]([C@H](C)CCCC(C)C)[C@@]4(C)CC[C@@H]3[C@@]2(C)C1 | 13.1 | – | –
CC1(C)CCC[C@H]2[C@]3(C)CC[C@]4(C)CCC[C@H]4[C@H]3C[C@@H](O)[C@@]21O | 15.8 | – | –
CC(=O)O[C@H]1CC[C@@]2(C)C(=CC[C@@H]3[C@H]4CCC[C@@]4(C)CC[C@H]32)C1 | > 20 | – | –
CC(C)CCC[C@@H](C)[C@H]1CC[C@@H]2[C@@H]3C[C@H](O)[C@]4(O)C(=O)CCC[C@]4(C)[C@H]3CC[C@@]21C | > 20 | – | –
CC(=O)O[C@H]1CC[C@@H]2[C@H]3CC[C@@]4(O)[C@H](CCC[C@@H]4O)[C@H]3CC[C@]12C | > 20 | – | –
C[C@H](CCC(=O)O)[C@H]1CC[C@H]2[C@@H]3[C@H](O)C[C@@H]4C[C@H](O)CC[C@]4(C)[C@H]3C[C@H](O)[C@]12C [CHOLIC ACID] | > 20 | – | –
C[C@H]1[C@H](OC(=O)CCC(=O)O)O[C@@H]2O[C@@]3(C)CC[C@H]4[C@H](C)CC[C@@H]1[C@@]24OO3 [ARTESUNATE] | 0.004 | – | –
CC(=O)O[C@H]1C(=O)C[C@@H]2C(=CC[C@H]3[C@@]2(C)C(=O)C[C@]2(C)C(C(C)=O)=CC[C@@]32C)C1(C)C | 19.8 | – | –
CC(=O)O[C@H]1C[C@@H]2[C@H]3CC[C@H]([C@H](C)CCCC(C)C)[C@@]3(C)CC[C@@H]2[C@@]2(C)CCC[C@@H](O)[C@]12O | > 20 | – | –
CC(=O)O[C@H]1CC[C@@H]2[C@H]3C[C@@H](O)[C@@]4(O)CCCC[C@H]4[C@@H]3CC[C@]12C | > 20 | – | –
COc1ccc2c(c1)CC[C@H]1[C@@H]2CC[C@@]2(C)[C@]13C=C[C@@]2(C(C)=O)[C@@H](S(=O)(=O)c1ccccc1)C3 | > 20 | – | –
CC(=O)OC[C@@]12C(=O)C[C@@]3(C)[C@H](C(C)=O)CC[C@@]3(C)[C@@H]1C[C@H]1O[C@@]13[C@H]2CC[C@@H](OC(C)=O)C3(C)C | > 20 | – | –
COC(=O)CC[C@@H](C)[C@H]1CC[C@@H]2[C@H]3[C@H](OC(C)=O)C[C@H]4C[C@H](OC(C)=O)CC[C@]4(C)[C@H]3C[C@H](OC(C)=O)[C@@]21C | 3.45 | 141 | 40.9
CC(=O)O[C@H]1C[C@@]2(C)[C@@H](C[C@@H](O)[C@H]3[C@@]4(C)CC[C@@H](O)[C@@H](C)[C@@H]4CC[C@@]32C)/C1=C(\CCC=C(C)C)C(=O)O [FUSIDIC ACID] | – | 194 | –
